# According to ChEMBL document CHEMBL4038284, “Synthesis of novel quinoline-based 4,5-dihydro-1H-pyrazoles as potential anticancer, antifungal, antibacterial and antiprotozoal agents” (Eur J Med Chem, 2017):
# Key:
# Type in all cases: functional
# SF-268 = assay: Growth inhibition of human SF268 cells incubated for 48 hrs by sulforhodamine B assay; conditions: SF-268, 48 h
# How it was run: (§1)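 Five-dose NCI SRB assay at 100, 10, 1.0, 0.1 and 0.01 μM for 48 h at 37 °C, 5% CO2. Medium was RPMI-1640 with 5% FBS and 2 mM glutamine. Time-zero plates were TCA-fixed at compound addition, A515 read after SRB staining. GI50 was solved from [(Ti−Tz)/(C−Tz)]×100 = 50. Values beyond the tested range are given as > or <.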
# UACC-257 = assay: Growth inhibition of human UACC257 cells incubated for 48 hrs by sulforhodamine B assay; conditions: UACC-257, 48 h
# How it was run: (§2)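 NCI-60 panel cells grown in RPMI-1640 with 5% FBS and 2 mM L-glutamine, preincubated 24 h at 37 °C/5% CO2. Time-zero plates were TCA-fixed at compound addition. DMSO stocks were diluted in medium and tested at five final concentrations (100, 10, 1.0, 0.1, 0.01 µM) for 48 h. Cells were TCA-fixed, stained with SRB and read at 515 nm. GI50 = 50% lower net protein increase versus control.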
# SK-MEL-5 = assay: Growth inhibition of human SK-MEL-5 cells incubated for 48 hrs by sulforhodamine B assay; conditions: SK-MEL-5, 48 h
# How it was run: (§3)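 NCI 60-line screen. Cells in RPMI-1640 with 5% FBS and 2 mM L-glutamine, preincubated 24 h, then time-zero plates TCA-fixed. Compounds from DMSO stocks given at five final concentrations (100, 10, 1.0, 0.1, 0.01 µM) for 48 h at 37 °C, 5% CO2. Cells fixed with 10% TCA, SRB-stained, read at 515 nm. GI50 is the concentration giving 50% lower net protein increase versus control.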
# IGROV-1 = assay: Growth inhibition of human IGROV1 cells incubated for 48 hrs by sulforhodamine B assay; conditions: IGROV-1, 48 h; how it was run: as §3
# NCI-H522 = assay: Growth inhibition of human NCI-H522 cells incubated for 48 hrs by sulforhodamine B assay; conditions: NCI-H522, 48 h; how it was run: as §3
# PC-3 = assay: Growth inhibition of human PC3 cells incubated for 48 hrs by sulforhodamine B assay; conditions: PC-3, 48 h; how it was run: as §1
# SK-OV-3 = assay: Growth inhibition of human SKOV3 cells incubated for 48 hrs by sulforhodamine B assay; conditions: SK-OV-3, 48 h; how it was run: as §3
# SF-539 = assay: Growth inhibition of human SF539 cells incubated for 48 hrs by sulforhodamine B assay; conditions: SF-539, 48 h; how it was run: as §2
# NCI-H322M = assay: Growth inhibition of human NCI-H322M cells incubated for 48 hrs by sulforhodamine B assay; how it was run: as §1
# EKVX = assay: Growth inhibition of human EKVX cells incubated for 48 hrs by sulforhodamine B assay
# How it was run: (§4)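 NCI five-dose SRB assay (100, 10, 1.0, 0.1, 0.01 µM) with 48 h exposure in RPMI-1640 with 5% FBS and 2 mM L-glutamine. Cells fixed with TCA and stained with SRB, read at 515 nm. GI50 is the concentration where [(Ti−Tz)/(C−Tz)]×100 = 50.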
# UACC-62 = assay: Growth inhibition of human UACC62 cells incubated for 48 hrs by sulforhodamine B assay; conditions: UACC-62, 48 h; how it was run: as §3
# MDA-MB-231 = assay: Growth inhibition of human MDA-MB-231 cells incubated for 48 hrs by sulforhodamine B assay; conditions: MDA-MB-231, 48 h; how it was run: as §1
# RPMI-8226 = assay: Growth inhibition of human RPMI8226 cells incubated for 48 hrs by sulforhodamine B assay; conditions: RPMI-8226, 48 h; how it was run: as §3
# HOP-62 = assay: Growth inhibition of human HOP62 cells incubated for 48 hrs by sulforhodamine B assay; conditions: HOP-62, 48 h; how it was run: as §4
# HCT-15 = assay: Growth inhibition of human HCT15 cells incubated for 48 hrs by sulforhodamine B assay; conditions: HCT-15, 48 h; how it was run: as §3
# DU-145 = assay: Growth inhibition of human DU145 cells incubated for 48 hrs by sulforhodamine B assay; conditions: DU-145, 48 h; how it was run: as §4
# MDA-MB-468 = assay: Growth inhibition of human MDA-MB-468 cells incubated for 48 hrs by sulforhodamine B assay; conditions: MDA-MB-468, 48 h; how it was run: as §1
# M14 = assay: Growth inhibition of human M14 cells incubated for 48 hrs by sulforhodamine B assay; conditions: M14, 48 h; how it was run: as §1
# BT-549 = assay: Growth inhibition of human BT549 cells incubated for 48 hrs by sulforhodamine B assay; conditions: BT-549, 48 h; how it was run: as §4
# HOP-92 = assay: Growth inhibition of human HOP92 cells incubated for 48 hrs by sulforhodamine B assay; conditions: HOP-92, 48 h; how it was run: as §1
# NCI-H226 = assay: Growth inhibition of human NCI-H226 cells incubated for 48 hrs by sulforhodamine B assay; conditions: NCI-H226, 48 h; how it was run: as §3
# CCRF-CEM = assay: Growth inhibition of human CCRF-CEM cells incubated for 48 hrs by sulforhodamine B assay; how it was run: as §3
# SNB-75 = assay: Growth inhibition of human SNB75 cells incubated for 48 hrs by sulforhodamine B assay; conditions: SNB-75, 48 h; how it was run: as §3
# NCI-H23 = assay: Growth inhibition of human NCI-H23 cells incubated for 48 hrs by sulforhodamine B assay; conditions: NCI-H23, 48 h; how it was run: as §1
# OVCAR-3 = assay: Growth inhibition of human OVCAR3 cells incubated for 48 hrs by sulforhodamine B assay; conditions: OVCAR-3, 48 h; how it was run: as §1
# U-251 = assay: Growth inhibition of human U251 cells incubated for 48 hrs by sulforhodamine B assay; conditions: U-251, 48 h; how it was run: as §2
# SF-295 = assay: Growth inhibition of human SF295 cells incubated for 48 hrs by sulforhodamine B assay; conditions: SF-295, 48 h; how it was run: as §1
# HCC 2998 = assay: Growth inhibition of human HCC2998 cells incubated for 48 hrs by sulforhodamine B assay; conditions: HCC 2998, 48 h; how it was run: as §3
# Hs-578T = assay: Growth inhibition of human Hs578T cells incubated for 48 hrs by sulforhodamine B assay; how it was run: as §1
# KM12 = assay: Growth inhibition of human KM12 cells incubated for 48 hrs by sulforhodamine B assay; conditions: KM12, 48 h; how it was run: as §1
# SN12C = assay: Growth inhibition of human SN12C cells incubated for 48 hrs by sulforhodamine B assay; how it was run: as §2
# [1] = read-out: LC50 (the source's name)
compound,measurement,setting,value
O=CN1N=C(c2ccc(Cl)cc2)CC1c1cccc(Nc2ccnc3cc(Cl)ccc23)c1 (configuration not stated),GI50,SF-268,2.73 µM
same,CC50,SF-268; [1],> 100 µM
same,GI50,UACC-257,1.47 µM
same,CC50,UACC-257; [1],> 100 µM
same,GI50,SK-MEL-5,0.54 µM
same,CC50,SK-MEL-5; [1],5.05 µM
same,GI50,IGROV-1,1.44 µM
same,CC50,IGROV-1; [1],> 100 µM
same,GI50,NCI-H522,1.12 µM
same,CC50,NCI-H522; [1],66.7 µM
same,GI50,PC-3,1.69 µM
same,CC50,PC-3; [1],> 100 µM
same,GI50,SK-OV-3,2.9 µM
same,CC50,SK-OV-3; [1],> 100 µM
same,GI50,SF-539,1.69 µM
same,CC50,SF-539; [1],35.1 µM
same,GI50,NCI-H322M,5.52 µM
same,CC50,NCI-H322M; [1],> 100 µM
same,GI50,EKVX,1.59 µM
same,LC50,EKVX,> 100 µM
same,GI50,UACC-62,1.14 µM
same,CC50,UACC-62; [1],87.8 µM
same,GI50,MDA-MB-231,2.74 µM
same,CC50,MDA-MB-231; [1],> 100 µM
same,GI50,RPMI-8226,0.61 µM
same,CC50,RPMI-8226; [1],> 100 µM
same,GI50,HOP-62,1.21 µM
same,CC50,HOP-62; [1],70 µM
same,GI50,HCT-15,1.36 µM
same,CC50,HCT-15; [1],> 100 µM
same,GI50,DU-145,2.8 µM
same,CC50,DU-145; [1],> 100 µM
same,GI50,MDA-MB-468,0.28 µM
same,CC50,MDA-MB-468; [1],> 100 µM
same,GI50,M14,1.55 µM
same,CC50,M14; [1],> 100 µM
same,GI50,BT-549,1.78 µM
same,CC50,BT-549; [1],> 100 µM
same,GI50,HOP-92,1.45 µM
same,LC50 (concentration giving 50% net cell kill),HOP-92,> 100 µM
same,GI50,NCI-H226,1.87 µM
same,CC50,NCI-H226; [1],> 100 µM
same,GI50,CCRF-CEM,1.42 µM
same,CC50,CCRF-CEM; [1],> 100 µM
same,GI50,SNB-75,1.7 µM
same,CC50,SNB-75; [1],> 100 µM
same,GI50,NCI-H23,1.07 µM
same,CC50,NCI-H23; [1],> 100 µM
same,GI50,OVCAR-3,1.1 µM
same,CC50,OVCAR-3; [1],83.3 µM
same,GI50,U-251,2.47 µM
same,CC50,U-251; [1],53.9 µM
same,GI50,SF-295,0.5 µM
same,CC50,SF-295; [1],> 100 µM
same,GI50,HCC 2998,3.12 µM
same,CC50,HCC 2998; [1],> 100 µM
same,GI50,Hs-578T,3.23 µM
same,CC50,Hs-578T; [1],> 100 µM
same,GI50,KM12,1.22 µM
same,CC50,KM12; [1],> 100 µM
same,GI50,SN12C,3.99 µM
same,CC50,SN12C; [1],> 100 µM
